Calls of active or inactive are those of the source. How the calls were made is not given here.
Experiments:
J774.A1 [1] = test: Stimulation of TNFalpha production in mouse J774.A1 cells at 50 uM after 24 hrs by ELISA relative to untreated control; format: functional
Outline: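 Murine J774.A1 macrophages grown in DMEM with 10% heat-inactivated FBS and 10 mM HEPES at 37°C under 5% CO2, detached by scraping. Plated at 2×10^5 cells/well in medium with 3% FBS and exposed 24 hr to compound, DMSO vehicle or LPS. Supernatant TNF-α measured by murine ELISA against a standard curve. Reported as fold-increase over DMSO control.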

J774.A1 [2] = test: Cytotoxicity against mouse J774.A1 cells assessed as effect on cell viability at <=50 uM after 24 hrs; format: cell-based; settings: j774.a1, 24 h

Compound | fold change (FC) (J774.A1 [1]) | Activity (J774.A1 [2]) | Activity (J774.A1 [1])
Cc1ccc(C(=O)N/N=C/c2ccc(-c3ccc(C)c(Cl)c3)o2)cn1 | 21 | Non-toxic | –
COc1cc(Br)ccc1C(=O)N/N=C/c1ccco1 | – | – | inactive
O=C(N/N=C/c1ccc(-c2cccc(C(F)(F)F)c2)o1)c1ccc(Br)cc1 | – | – | inactive
O=C(N/N=C/c1ccc([N+](=O)[O-])o1)c1ccc(O)cc1O | – | – | inactive
Cc1ccc(C(=O)N/N=C/c2ccc(-c3cccc(C(F)(F)F)c3)o2)cn1 | <5 | – | –
O=C(N/N=C/c1ccc(-c2ccc([N+](=O)[O-])cc2)o1)c1cccc(O)c1 | – | – | inactive
CCN1C(=O)/C(=N\NC(=O)c2ccc3c(c2)OCO3)c2ccccc21 | – | – | inactive
O=C(N/N=C/c1ccco1)c1cccnc1 | – | – | inactive
O=C(N/N=C/c1cc(/N=N\c2cccc(C(F)(F)F)c2)ccc1O)c1ccc2c(c1)OCO2 | – | – | inactive
Cc1ccc(C(=O)N/N=C/c2ccc(-c3ccc(Cl)cc3Cl)o2)cn1 | – | Non-toxic | inactive
O=C(O)COc1ccccc1/C=N/NC(=O)c1ccc2c(c1)OCO2 | – | – | inactive
O=C(N/N=C/c1ccc(-c2cccc(C(F)(F)F)c2)o1)c1ccc([N+](=O)[O-])cc1 | <5 | – | –
Cc1ccc(C(=O)N/N=C/c2ccc(-c3cccc(Cl)c3Cl)o2)cn1 | – | Non-toxic | inactive
O=C(N/N=C/c1ccc(-c2ccc(Cl)c(Cl)c2)o1)c1ccccc1O | – | – | inactive
O=C(N/N=C/c1ccco1)c1cccc(F)c1 | – | – | inactive
O=C(N/N=C/c1ccc(-c2ccc(Cl)c(Cl)c2)o1)c1ccc2c(c1)OCO2 | <5 | – | –
CCc1ccc(C(=O)N/N=C/c2ccc(-c3ccc(C)c(Cl)c3)o2)nc1 | – | Non-toxic | inactive
Cc1ccc(C(=O)N/N=C/c2ccc(-c3cccc(Br)c3)o2)cn1 | – | Non-toxic | inactive
O=C(N/N=C/c1ccc(-c2cc(Cl)ccc2Cl)o1)c1ccc([N+](=O)[O-])cc1 | <5 | – | –
COc1ccc(C(=O)N/N=C\c2ccc(N(C)C)cc2)cc1 | – | – | inactive
O=C(N/N=C/c1ccc(-c2cccc(Cl)c2Cl)o1)c1cccnc1 | – | Non-toxic | inactive
O=C(N/N=C/c1ccc(-c2cccc(Cl)c2)o1)c1cccnc1 | 17 | Non-toxic | –

Compound | fold change (FC) (J774.A1 [1]) | Activity (J774.A1 [2]) | Activity (J774.A1 [1])
COc1ccc(-c2ccc(/C=N/NC(=O)c3ccc([N+](=O)[O-])cc3)o2)cc1Cl | – | – | inactive
O=C(N/N=C/c1ccc(-c2ccc(Cl)cc2Cl)o1)c1ccccc1[N+](=O)[O-] | – | – | inactive
O=C(/C=C\c1ccco1)Oc1ccc(/C=N\NC(=O)c2ccc3c(c2)OCO3)cc1 | – | – | inactive
Cc1ccc(C(=O)N/N=C/c2ccc(C)o2)cc1 | – | – | inactive
O=C(N/N=C/c1ccc(-c2ccccc2Cl)o1)c1cccnc1 | – | Non-toxic | inactive
O=C(N/N=C/c1ccc(-c2cc(Cl)c(Cl)cc2Cl)o1)c1cccnc1 | – | Non-toxic | inactive
Cc1ccc(-c2ccc(/C=N/NC(=O)c3cccnc3)o2)cc1Cl | 60 | Non-toxic | –
O=C(N/N=C/c1cc(/N=N\c2cccc3ccccc23)ccc1O)c1ccc2c(c1)OCO2 | – | – | inactive
CN(C)c1ccc(/C=N\NC(=O)c2cccc(F)c2)cc1 | – | – | inactive
C/C(=N\NC(=O)c1ccc2c(c1)OCO2)c1cccc([N+](=O)[O-])c1 | – | – | inactive
O=C(N/N=C/c1cc(Br)c(Br)o1)c1ccc2c(c1)OCO2 | <5 | – | –
CC(C)(C)c1ccc(C(=O)N/N=C/c2ccc(-c3ccc([N+](=O)[O-])cc3)o2)cc1 | – | – | inactive
Cc1ccc(C(=O)N/N=C/c2ccc(-c3cccc(Cl)c3)o2)cn1 | – | Non-toxic | inactive
O=C(N/N=C/c1ccc(-c2ccc(Br)cc2)o1)c1cccnc1 | – | Non-toxic | inactive
O=C(N/N=C/c1ccc(-c2ccc(Cl)c([N+](=O)[O-])c2)o1)c1ccc2c(c1)OCO2 | – | – | inactive
O=C(/C=C/c1ccco1)Oc1cccc(/C=N/NC(=O)c2ccc3c(c2)OCO3)c1 | – | – | inactive
Cc1cc(C)n(Cc2ccc(C(=O)N/N=C/c3ccco3)cc2)n1 | – | – | inactive
O=C(N/N=C/c1ccc(-c2ccc(Cl)c(Cl)c2)o1)c1ccncc1 | – | Non-toxic | inactive
CC(C)N1C(=O)/C(=N\NC(=O)c2ccc3c(c2)OCO3)c2ccccc21 | – | – | inactive
O=C(N/N=C/c1cc(Br)c(Br)o1)c1ccc2c(c1)OCCO2 | – | – | inactive
COc1ccc(C(=O)N/N=C/c2ccc(-c3ccc(Cl)c(C(=O)O)c3)o2)cc1 | – | – | inactive
O=C(N/N=C1\C(=O)N(Cc2cccc3ccccc23)c2ccccc21)c1ccc2c(c1)OCO2 | – | – | inactive

Compound | fold change (FC) (J774.A1 [1]) | Activity (J774.A1 [2]) | Activity (J774.A1 [1])
CN(C)c1ccc(/C=N/NC(=O)c2ccc3c(c2)OCO3)cc1 | – | – | inactive
O=C(N/N=C/c1ccc(Br)o1)c1ccccc1 | – | – | inactive
O=C(N/N=C/c1ccc(-c2ccc(Cl)cc2)o1)c1cncc(Br)c1 | 25 | Non-toxic | –
O=C(N/N=C/c1ccc(-c2cccc(Br)c2)o1)c1ccccn1 | – | Non-toxic | inactive
O=C(N/N=C/c1ccc(-c2cccc(Cl)c2Cl)o1)c1ccccc1 | 8 | – | –
CN(C)c1ccc(/C=N\NC(=O)c2ccccc2O)cc1 | – | – | inactive
CCOc1cc(/C=N\NC(=O)c2ccc3c(c2)OCO3)ccc1OC(=O)c1ccc(Br)cc1 | <5 | – | –
Cc1ccc(-c2ccc(/C=N/NC(=O)c3cncc(Br)c3)o2)cc1Cl | 10 | Non-toxic | –
COc1cc(/C=N\NC(=O)c2ccc3c(c2)OCO3)ccc1OC(=O)c1ccco1 | – | – | inactive
O=C(N/N=C/c1ccco1)c1ccc(Cl)cc1Cl | – | – | inactive
O=C(N/N=C/c1ccc(-c2ccc(Cl)cc2)o1)c1cccnc1 | 15 | Non-toxic | –
Cc1ccc(C(=O)N/N=C/c2ccc(-c3cc(Cl)c(Cl)cc3Cl)o2)cn1 | <5 | – | –
O=C(N/N=C/c1c(O)ccc2ccccc12)c1ccc2c(c1)OCO2 | – | – | inactive
O=C(N/N=C/c1ccco1)c1ccccc1 | – | – | inactive
CN(C)c1ccc(/C=N\NC(=O)c2ccc([N+](=O)[O-])cc2)cc1 | 25 | – | –
O=C(N/N=C/c1ccc(-c2cccc(Cl)c2)o1)c1ccc([N+](=O)[O-])cc1 | – | – | inactive
O=C(N/N=C/c1ccc([N+](=O)[O-])o1)c1cc([N+](=O)[O-])cc([N+](=O)[O-])c1O | – | – | inactive
O=C(N/N=C/c1ccco1)c1ccc(Br)cc1O | – | – | inactive
O=C(N/N=C/c1ccc(-c2ccccc2Cl)o1)c1ccc(Cl)cc1Cl | <5 | – | –
O=C(N/N=C/c1cc(Br)cc(Br)c1OC(=O)c1ccccc1)c1ccc2c(c1)OCO2 | <5 | – | –
COc1cc(/C=N\NC(=O)c2ccc3c(c2)OCO3)ccc1OCc1ccccc1 | 7 | – | –
O=C(N/N=C/c1cc(Br)cc(I)c1O)c1ccc2c(c1)OCCO2 | – | – | inactive

Compound | fold change (FC) (J774.A1 [1]) | Activity (J774.A1 [2]) | Activity (J774.A1 [1])
O=C(N/N=C/c1ccc(-c2cccc(Br)c2)o1)c1cccnc1 | 50 | – | –
Cc1ccc(C(=O)N/N=C/c2ccc(-c3cc(Cl)ccc3Cl)o2)cn1 | – | Non-toxic | inactive
COc1ccc(Cl)cc1/C=N/NC(=O)c1ccc2c(c1)OCCO2 | – | – | inactive
O=C(N/N=C/c1ccc(-c2cccc(C(F)(F)F)c2)o1)c1ccc(F)cc1 | 35 | – | –
CCOc1ncccc1C(=O)N/N=C/c1ccc([N+](=O)[O-])o1 | – | – | inactive
COc1cc(/C=N\NC(=O)c2cccc(C)c2O)ccc1OCc1ccccc1 | – | – | inactive
COc1ccc(Br)cc1C(=O)N/N=C/c1ccc(C)o1 | – | – | inactive
Cc1ccc(C(=O)N/N=C/c2ccc(-c3ccc(Cl)cc3)o2)cn1 | – | Non-toxic | inactive
Cc1ccc(C(=O)N/N=C/c2ccc(-c3ccc(Cl)c(Cl)c3)o2)cn1 | – | Non-toxic | inactive
Cc1ccc(-c2ccc(/C=N/NC(=O)c3ccncc3)o2)cc1Cl | 50 | Non-toxic | –
O=C(N/N=C/c1ccc(-c2ccc(Cl)cc2)o1)c1ccncc1 | – | Non-toxic | inactive
O=C(N/N=C/c1ccc(-c2ccc([N+](=O)[O-])cc2Cl)o1)c1ccc2c(c1)OCO2 | 35 | – | –
COc1ccccc1OCc1ccc(C(=O)N/N=C/c2ccco2)cc1 | – | – | inactive
COc1ccc(/C=N/NC(=O)c2ccc3c(c2)OCO3)c(OC)c1 | – | – | inactive
COc1ccc(/C(C)=N/NC(=O)c2ccc3c(c2)OCCO3)cc1[N+](=O)[O-] | – | – | inactive
O=C(N/N=C/c1ccc(-c2ccc(Cl)cc2Cl)o1)c1cncc(Br)c1 | – | Non-toxic | inactive
O=C(N/N=C/c1ccc(-c2ccc(O)c(C(=O)O)c2)o1)c1cccnc1 | – | – | inactive
O=C(N/N=C/c1ccc(I)o1)c1ccccc1F | – | – | inactive
O=C(N/N=C/c1ccc(-c2cccc(C(F)(F)F)c2)o1)c1cc(I)ccc1Cl | <5 | – | –
